Screening data (PubChem)
Sampled rows, rich in hits. Any-hit rate of the full collection: about 1.7%.
Pemphigus Ab inh: inhibitors of pemphigus antibody binding to DSG3, primary screen, biochemical, bead-based, flow cytometry, scFv-GFP; binding (percent of control), % at 10 µM; DSG3-coupled beads, scFv-anti-DSG3-GFP binding; hits give low values; AID 588358, 2011; hit rate 0.48% among 310,000;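 active = binding more than 3 SD below its plate's average and above zero; inconclusive = below that plate limit but binding exactly zero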;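 note: hits lower antibody fragment binding to DSG3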
Efflux pump mplx: inhibitors of Candida efflux pumps in yeast, primary screen, S. cerevisiae, Nile Red, multiplex | S. cerevisiae Candida pump triplex | inhibition, % at 10 µM | hit rate 0.44% among 330,000;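 active = plate passing quality check with inhibition over a set limit, or well fluorescence over plate mean plus 4 SD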;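 note: Nile Red retained in pooled yeast measured as flow cytometry median fluorescence; 0% = buffer negative control and 100% = Enniatin B positive control; higher means more Nile Red kept so more efflux inhibition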
Arr AP2 block: inhibitors of beta-arrestin/AP2 binding, primary screen, biochemical, GPCR trafficking, flow cytometry; FITC-arrestin peptide / GST-AP2 beads; AP2 beta2 appendage carries R879A mutation; inhibition, % at 10 µM; hit rate 0.31% among 340,000; AID 504490, 2011;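 active = inhibition above a set limit, near 3 SD of compounds lacking own fluorescence, cut at about 54% in these data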;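 note: plate controls were DMSO wells for no effect and 5 µM unlabelled arrestin peptide for full effect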
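Assay system: GST-AP2 R879A bound to glutathione beads, E. coli-expressed; Medium: PBS with 0.05% Tween 20 and 0.1% BSA; Also added: fluorescein-tagged arrestin peptide at 50 nM final; Timing: 12 min plus 1 h, RT; Measured by: flow cytometry, FL1 (488/535 nm); Evaluation: percent drop in bead-associated FITC signal.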
Neddyl block: inhibitors of cullin neddylation, primary screen, biochemical, TR-FRET, uHTS, NAE and Ubc12; NEDD8-conjugating enzyme Ubc12 (Homo sapiens) + NEDD8-activating enzyme E1 regulatory …; inhibition, % at 25 µM; hit rate 0.58% among 360,000; AID 651699, 2012; in the data active = inhibition above about 36%
Arr-AP2 CP1: inhibitors of arrestin peptide binding to AP2, confirmation, biochemical, cherry pick 1, flow cytometry beads; shares compounds with Arr AP2 block; GST-AP2 beads, FITC arrestin peptide binding; GST-fused beta2-adaptin appendage, R879A mutant; inhibition, % at 10 µM; hit rate 2% among 1,300;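 active = inhibition above a set limit, roughly 3 SD of non-fluorescent compound noise, cut at about 38% in these data; inactive = inhibition at or below that limit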;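 note: loss of bead fluorescence from 50 nM FITC arrestin peptide bound to appendage; 0% = negative control wells and 100% = excess unlabelled arrestin peptide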
GST GSH counter: GST-fluorescein capture on glutathione beads, confirmation, artefact control for arrestin-AP2 inhibitor project, biochemical, cherry pick 1, flow cytometry; hit rate 2% among 1,300; GST-fluorescein binding to GSH beads, fluorescence, counter-screen; shares compounds with Arr AP2 block; inhibition, % at 10 µM;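 active = inhibition above 50%, about 3 SD of the inhibition seen with non-fluorescent compounds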;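 note: fluorescein maleimide labelled GST captured on 4 micron glutathione beads; higher means more loss of bead fluorescence from quenching or blocked binding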
Numbers without * were called inactive; i = inactive; ? = inconclusive; . = no result given.

SMILES	Pemphigus Ab inh	Efflux pump mplx	Arr AP2 block	Neddyl block	Arr-AP2 CP1	GST GSH counter
CCn1c(C)nc2cc(C(=O)NNC(=O)Nc3ccc(Cl)cc3)ccc21	119	0	57*	-1	-13	0
Cc1cc(NC(=O)c2c(F)cccc2Cl)n(-c2nc3ccccc3[nH]2)n1	99	0	99*	15	6	-6
Cc1cc(NC(=O)c2cnn3c(C(F)F)cc(-c4ccccc4)nc23)no1	101	0	1	25	3	2
O=C(O)C1Sc2[nH]c(=O)sc2C2c3cc(Cl)ccc3OC(=O)C12 (centres undefined)	105	0	37	-4	.	.
COc1cccc(CN(C)c2nc(-c3cccs3)nc3ccccc23)c1	104	0	55*	-40	-11	-3
COc1ccc(S(=O)(=O)N2CCCCC2)cc1NC(=O)c1ccc(=O)[nH]c1	106	0	9	-1	7	6
CCCNc1c(NS(=O)(=O)c2ccc3c(c2)CCCC3)c(=O)oc2ccccc12	.	0	-4	.	.	.
Cc1ccc(NC(=O)CN(C)C(=O)CCSc2ccc(F)cc2)cc1	102	0	0	-5	.	.
CC(/C=C\C=C\c1ccccc1)=N\NC(=O)c1cncc(Br)c1	89	0	92*	4	5	8
CC(=O)c1ccc(NC(=O)Cn2cnc(S(=O)(=O)N3CCC(C)CC3)c2)cc1	88	0	7	-73	.	.
O=C1CN(C(=O)/C=C/c2ccccc2)CCN1	93	0	57*	3	-12	-15
O=c1sc(N2CCN(c3ccc(F)cc3)CC2)nc2ccsc12	79*	0	-3	i	.	.
COC(=O)c1ccccc1S(=O)(=O)NNC(=O)c1ccccc1-n1cccc1	97	0	23	10	.	.
Cc1ccc(NC(=O)C(C)N2C(=O)c3ccccc3C2=O)cc1C (centres undefined)	96	0	-3	7	.	.
O=C(CSc1cccc2cccnc12)N/N=C/c1ccc(O)cc1	87	0	14	4	.	.
CC(C)C(=O)Nc1cccc(NC(=S)NC(=O)c2ccccc2Cl)c1	95	0	25	4	.	.
COc1ccc(S(=O)(=O)NCC2CCCN(Cc3cccc(C(C)=O)c3)C2)cc1 (centres undefined)	134	0	62*	-5	5	-1
Cc1cc(C(=O)Nc2cccc(S(=O)(=O)N3CCOCC3)c2)c2ccccc2n1	104	0	31	-13	-12	-5
CCN(c1ccccc1)S(=O)(=O)c1cccc(C(=O)NCC2(N(C)C)CCCCC2)c1	86	0	14	-1	17	-2
O=C(Nc1nnc([C@@H]2C[C@H](O)[C@@H](CO)O2)s1)Nc1ccc(F)cc1F	.	.	.	4	.	.
Cc1cc(NC(=O)c2cnn3c(C(F)(F)F)cc(-c4ccccc4)nc23)no1	98	0	0	0	3	-17
COc1ccc(NC(=O)c2ccc(S(=O)(=O)C(F)F)cc2)c(OC)c1	105	0	60*	0	0	-7
CCOc1ncccc1C(=O)Nc1cccc(S(=O)(=O)N2CCOCC2)c1	110	0	-3	-6	11	-7
CC(=O)Nc1ccc(C(=O)COC(=O)c2cc(C)oc2C)c(F)c1	101	0	72*	6	0	-2
CCOc1cc(C(=O)NCc2ccccc2)ccc1OCC(=O)N1CCOCC1	.	0	14	-1	.	.
SMILES	Pemphigus Ab inh	Efflux pump mplx	Arr AP2 block	Neddyl block	Arr-AP2 CP1	GST GSH counter
Cc1occc1C(=O)NNC(=O)c1ccc(Br)o1	113	0	-1	9	.	.
COc1ccc(-c2n[nH]c(=S)n2Cc2ccccc2)cc1	92	0	56*	5	-22	-7
COc1ccc(NC(=O)Nc2cnccn2)cc1	97	0	-16	0	9	3
CC(Oc1ccc2ccc(=O)oc2c1)C(=O)NCCN1CCOCC1 (centres undefined)	104	0	3	14	.	.
COC(=O)c1cccc(NC(=O)CN(c2ccc3c(c2)OCO3)S(C)(=O)=O)c1C	98	0	61*	-2	7	5
CCCCC1OC23CCCCC2C(C#N)(C#N)C1(C#N)C(=N)O3 (centres undefined)	119	0	-5	50*	.	.
Cc1ccc(C)c(N2CCN(c3ccncc3N)CC2)c1	93	0	55*	-8	-3	-7
CCc1ccc(CN2CCN(c3ncccn3)CC2)cc1	102	0	9	8	.	.
Cc1cccc(NC(=O)COc2ccc(-c3nn(C)c(=O)c4ccccc34)cc2)c1	103	0	7	-9	.	.
Cc1cc(C(=O)C(C(c2ccccc2)N2CCOCC2)N2CCOCC2)ccc1Cl (centres undefined)	96	.	6	0	.	.
Cc1ccn2c(NC(=O)C(C)(C)Oc3ccc(Cl)cc3)c(-c3cccs3)nc2c1	101	-7	60*	31	-6	4
Cc1ccc(S(=O)(=O)Nc2cc(Cl)c(O)cc2C)cc1	95	0	58*	1	4	-4
O=C(Nc1cccc(F)c1)Nc1cnccn1	103	0	1	6	-7	-6
Cc1ccc(C2Nc3cccc4cccc(c34)N2)s1	100	0	87*	5	9	10
Cc1cc(NC(=O)c2ccc(C)s2)n(-c2nc3ccccc3[nH]2)n1	106	0	1	-47	-13	2
Cc1ccccc1/C=N/n1c(-c2cc(-c3ccccc3)n[nH]2)n[nH]c1=S	102	0	5	7	.	.
COc1ccc(F)cc1CN1CCN(C(=O)CCC(=O)Nc2nnc(CC(C)C)s2)CC1	86	0	54*	0	8	-5
O=C1CN(C(=O)/C=C/c2ccc(Cl)cc2Cl)CCN1	102	0	9	-11	.	.
O=C(Nc1cccc(S(=O)(=O)N2CCCCC2)c1)c1cc(=O)[nH]c2ccccc12	.	1	1	9	-7	-5
CCN(CC)C(=O)c1cccc(NC(=O)C2=COCCO2)c1	102	0	68*	-14	-12	-5
C=CCN1/C(=C(\C#N)C2=NS(=O)(=O)c3ccccc32)N(C)c2ccccc21	105	-5	55*	3	8	-4
CCN1/C(=C2\SC(=S)N(Cc3ccccc3)C2=O)Sc2ccccc21	91	0	107*	14	9	-6
Cc1ccc(Oc2nc(CN3CCOCC3)nc3sc4c(c23)CCC(C)C4)cc1 (centres undefined)	111	0	-12	-7	.	.
